Measured values: ChEMBL document CHEMBL1134221, “RPR203494 a pyrimidine analogue of the p38 inhibitor RPR200765A with an improved in vitro potency” (Bioorg Med Chem Lett, 2001)

Columns and labels:
[1] = target: T1, MAP kinase p38 (Mus musculus, UniProt P47811+O08911+Q9WUI1+Q9Z1B7); experiment: Inhibition of murine Mitogen-activated protein kinase p38; format: protein assay
Outline: (§1)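 Mouse p38 enzyme at 40 ng/well, run 1 h at room temperature. ATF-2 substrate is coated onto plates. Buffer is 25 mM Hepes pH 7.7 with 25 mM MgCl2, 2 mM dithiothreitol, 1 mM sodium orthovanadate and ATP. Phospho-ATF-2 is detected with phospho-specific primary antibodies. IC50 is given as mean±SEM of repeat experiments (n=3).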

[2] = Inhibitory concentration against lipopolysaccharide induced TNF-alpha release on human monocytes; format: functional
Outline: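 Adherent human monocytes (100,000 cells/well) are stimulated with LPS (10 ng/mL) for 18 h, with or without compound. Each experiment is run in quadruplicate. TNF-α is measured by sandwich ELISA, and EC50 is calculated for each compound.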

[3] = Oral bioavailability in rat; format: ADME, organism-based; settings: in vivo
Outline: (§2)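 Rat pharmacokinetics with the compound given alone: an iv arm at 1 mg/kg and an oral arm at 5 mg/kg. Plasma profiles give Cmax, Tmax, AUC, terminal half-life, total clearance and Vdss. Absolute oral bioavailability is derived by comparing the oral and iv exposures.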

[4] = Stability (%) in rat liver microsomes; format: ADME; settings: read-out: % turnover
[5] = Inhibitory activity against lipopolysaccharide induced TNF-alpha release on human monocytes at a concentration of 300 nM; format: functional
[6] = target: T1, MAP kinase p38; experiment: Inhibitory activity against p38 kinase (40 ng/well) was determined in mouse; outline: as §1
[7] = T max in Rat at a oral dose of 5 mg/kg; format: ADME, organism-based; parameters: dose 5 mg/kg, route oral; settings: in vivo; outline: as §2
[8] = Terminal half life in Rat at a oral dose of 5 mg/kg; format: ADME, organism-based; parameters: dose 5 mg/kg, route oral; settings: in vivo; outline: as §2
[9] = Oral Bioavailability after intravenous administration (1 mg/kg) in rat; format: ADME, organism-based; settings: in vivo, 5 mg/kg, in the assay text read “oral administration (5 mg/kg)” for “intravenous administration (1 mg/kg)”; outline: as §2
[10] = Area under curve in Rat at a oral dose of 5 mg/kg; format: ADME, organism-based; parameters: dose 5 mg/kg, route oral; settings: in vivo; outline: as §2
[11] = Terminal half life after intravenous administration (1 mg/kg) in rat; format: ADME, organism-based; settings: in vivo; outline: as §2
[12] = Volume distribution after intravenous administration (1 mg/kg) in rat; format: ADME, organism-based; settings: in vivo, read-out: Vdss; outline: as §2
[13] = Plasma clearance after intravenous administration (1 mg/kg) in rat; format: ADME, organism-based; settings: read-out: Clp (converted); outline: as §2
[14] = Maximum plasma concentration in Rat at a oral dose of 5 mg/kg; format: ADME, organism-based; parameters: dose 5 mg/kg, route oral; settings: read-out: CPmax; outline: as §2
[15] = Area under curve after intravenous administration (1 mg/kg) in rat; format: ADME, organism-based; settings: in vivo; outline: as §2

SMILES | EC50 [2] [nM] | bioavailability [3] [%] | metabolised [4] [%] | other results
COCCCNc1nccc(-c2[nH]c([C@H]3OC[C@](C)(C(=O)N4CCOCC4)CO3)nc2-c2ccc(F)cc2)n1 | 54 | 15 |  | IC50 [1]: 7 nM
C[C@H](Nc1nccc(-c2[nH]c([C@H]3OC[C@](C)(C(=O)N4CCOCC4)CO3)nc2-c2ccc(F)cc2)n1)c1ccccc1 | 1.5 | 10 | 71 | 
COc1cccc(Nc2nccc(-c3[nH]c([C@H]4OC[C@](C)(C(=O)N5CCOCC5)CO4)nc3-c3ccc(F)cc3)n2)c1 | 33 | 6 | 54.1 | 
C[C@]1(C(=O)N2CCOCC2)CO[C@H](c2nc(-c3ccc(F)cc3)c(-c3ccnc(N)n3)[nH]2)OC1 |  |  | 17.6 | inhibition at 0.3 µM [5]: 39%
C[C@]1(C(=O)N2CCOCC2)CO[C@H](c2nc(-c3ccc(F)cc3)c(-c3ccnc(NCCC#N)n3)[nH]2)OC1 |  |  |  | inhibition at 0.3 µM [5]: 28%
C[C@]1(C(=O)N2CCOCC2)CO[C@H](c2nc(-c3ccc(F)cc3)c(-c3ccnc(NCCC(=O)O)n3)[nH]2)OC1 |  |  | 3.5 | inhibition at 0.3 µM [5]: 6%
C[C@]1(C(=O)N2CCOCC2)CO[C@H](c2nc(-c3ccc(F)cc3)c(-c3ccnc(N4CCCCC4)n3)[nH]2)OC1 |  |  | 99 | inhibition at 0.3 µM [5]: 26%
CNc1nccc(-c2[nH]c([C@H]3OC[C@](C)(C(=O)N4CCOCC4)CO3)nc2-c2ccc(F)cc2)n1 |  |  | 8.1 | inhibition at 0.3 µM [5]: 38%
CN(C)CCNc1nccc(-c2[nH]c([C@H]3OC[C@](C)(C(=O)N4CCOCC4)CO3)nc2-c2ccc(F)cc2)n1 | 570 |  | 29 | 
C[C@]1(C(=O)N2CCOCC2)CO[C@H](c2nc(-c3ccc(F)cc3)c(-c3ccnc(NCc4ccccc4)n3)[nH]2)OC1 | 12 | 24 | 68 | IC50 [1]: 5 nM
C[C@]1(C(=O)N2CCOCC2)CO[C@H](c2nc(-c3ccc(F)cc3)c(-c3ccnc(NCCCO)n3)[nH]2)OC1 | 57 | 2 |  | 
C[C@]1(C(=O)N2CCOCC2)CO[C@H](c2nc(-c3ccc(F)cc3)c(-c3ccnc(Nc4ccccc4)n3)[nH]2)OC1 | 54 | 29 | 51 | IC50 [6]: 16 nM
C[C@]1(C(=O)N2CCOCC2)CO[C@H](c2nc(-c3ccc(F)cc3)c(-c3ccnc(NC4CCCCC4)n3)[nH]2)OC1 | 24 |  | 98.6 | 
C[C@]1(C(=O)N2CCOCC2)CO[C@H](c2nc(-c3ccc(F)cc3)c(-c3ccnc(NCCO)n3)[nH]2)OC1 | 319 |  | 18 | 
CN(C)CCCNc1nccc(-c2[nH]c([C@H]3OC[C@](C)(C(=O)N4CCOCC4)CO3)nc2-c2ccc(F)cc2)n1 |  |  | 18 | inhibition at 0.3 µM [5]: 27%
C[C@]1(C(=O)N2CCOCC2)CO[C@H](c2nc(-c3ccc(F)cc3)c(-c3ccnc(NCc4ccc(F)cc4)n3)[nH]2)OC1 | 62 |  | 44.6 | 
CCCNc1nccc(-c2[nH]c([C@H]3OC[C@](C)(C(=O)N4CCOCC4)CO3)nc2-c2ccc(F)cc2)n1 | 124 |  |  | 
CN(C)c1nccc(-c2[nH]c([C@H]3OC[C@](C)(C(=O)N4CCOCC4)CO3)nc2-c2ccc(F)cc2)n1 |  |  | 40.7 | inhibition at 0.3 µM [5]: 8%
C[C@@H](Nc1nccc(-c2[nH]c([C@H]3OC[C@](C)(C(=O)N4CCOCC4)CO3)nc2-c2ccc(F)cc2)n1)c1ccccc1 | 10 |  | 81 | 
C=CCNc1nccc(-c2[nH]c([C@H]3OC[C@](C)(C(=O)N4CCOCC4)CO3)nc2-c2ccc(F)cc2)n1 | 110 |  | 89.1 | 
C[C@]1(C(=O)N2CCOCC2)CO[C@H](c2nc(-c3ccc(F)cc3)c(-c3ccnc(NCc4ccccn4)n3)[nH]2)OC1 | 45 | 25 | 25 | 
C[C@]1(C(=O)N2CCOCC2)CO[C@H](c2nc(-c3ccc(F)cc3)c(-c3ccnc(NCC4CC4)n3)[nH]2)OC1 | 69 |  | 87 | 
C[C@]1(C(=O)N2CCOCC2)CO[C@H](c2nc(-c3ccc(F)cc3)c(-c3ccnc(Nc4ccncc4)n3)[nH]2)OC1 | 41 |  |  | 
C[C@]1(C(=O)N2CCOCC2)CO[C@H](c2nc(-c3ccc(F)cc3)c(-c3ccnc(NCc4cccs4)n3)[nH]2)OC1 | 70 |  | 92 | 
C[C@]1(C(=O)N2CCOCC2)CO[C@H](c2nc(-c3ccc(F)cc3)c(-c3ccnc(NC4CC4)n3)[nH]2)OC1 | 60 | 29 | 43.6 | Tmax [7]: 0.5 h; half-life [8]: 1.4 h; bioavailability [9]: 48%; AUC [10]: 1390 ng·h/mL; half-life [11]: 1.2 h; IC50 [1]: 9 nM; Vd [12]: 1.2 L/kg; clearance [13]: 30 mL/min/kg; Cmax [14]: 620 ng/mL; AUC [15]: 580 ng·h/mL
COc1ccc(CNc2nccc(-c3[nH]c([C@H]4OC[C@](C)(C(=O)N5CCOCC5)CO4)nc3-c3ccc(F)cc3)n2)cc1 | 49 | 1 | 23.9 | 
C[C@]1(C(=O)N2CCOCC2)CO[C@H](c2nc(-c3ccc(F)cc3)c(-c3ccnc(NCC(=O)O)n3)[nH]2)OC1 | > 10000 |  |  | 
C[C@]1(C(=O)N2CCOCC2)CO[C@H](c2nc(-c3ccc(F)cc3)c(-c3ccnc(Nc4cccnc4)n3)[nH]2)OC1 | 231 |  |  | 
